Experiments:
[1] = Potency index, ratio of parthenolide EC50 to compound EC50 for human M9-ENL1 cells; assay type: functional
[2] = Antileukemic activity against human AML05 cells after 24 hrs by annexin V/7-AAD staining-based flow cytometric analysis; assay type: functional, cell-based
In short: (§1)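 Primary AML specimens from consenting donors, isolated by Ficoll-Paque gradient and sometimes cryopreserved. Cells were held 1 h in serum-free IMDM with 20% BIT 9500, LDL and β-mercaptoethanol before drug (DMSO stock diluted in PBS, ≤0.5% DMSO final). Exposure was 24 h over 0.5-10 μM. Annexin V/7-AAD double-negative cells, normalized to vehicle, gave the EC50. Run in triplicate.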

[3] = Antileukemic activity against human AML02 cells after 24 hrs by annexin V/7-AAD staining-based flow cytometric analysis; assay type: functional, cell-based; in short: as §1
[4] = Antileukemic activity against human M9-ENL1 cells after 24 hrs by annexin V/7-AAD staining-based flow cytometric analysis; assay type: functional, cell-based
In short: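 M9-ENL1 cells in alpha-MEM with 5% human plasma, 20% FBS, SCF, IL-3, IL-7 and FLT3. Drug came from a DMSO stock diluted in PBS (≤0.5% DMSO final), for 24 h over 0.5-10 μM. Cells negative for both annexin V and 7-AAD were taken as non-apoptotic and normalized to vehicle. EC50 read from dose-response curves, triplicate.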

[5] = Antileukemic activity against human AML01 cells after 24 hrs by annexin V/7-AAD staining-based flow cytometric analysis; assay type: functional, cell-based; in short: as §1
[6] = Cytotoxicity against hematopoietic progenitor cells isolated from human umbilical cord blood by annexin V staining-based flow cytometric analysis; assay type: cell-based
In short: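 Cord-blood mononuclear cells from Ficoll-Paque were plated in serum-free medium, with drug from a DMSO stock (≤0.5% DMSO final). Cells were stained for CD34, CD45 and annexin V. The non-apoptotic fraction (annexin V-negative within the CD34+CD45dim compartment) was normalized to vehicle, and EC50 was fitted where possible. Triplicate.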

[7] = Antileukemic activity against human AML03 cells after 24 hrs by annexin V/7-AAD staining-based flow cytometric analysis; assay type: functional, cell-based; in short: as §1
[8] = Antileukemic activity against human AML04 cells after 24 hrs by annexin V/7-AAD staining-based flow cytometric analysis; assay type: functional, cell-based; in short: as §1

Row | Compound | Ratio EC50 [1] | EC50 [2] [µM] | EC50 [3] [µM] | EC50 [4] [µM] | EC50 [5] [µM] | EC50 [6] [µM] | EC50 [7] [µM] | EC50 [8] [µM]
1 | C=C1C(=O)O[C@H]2[C@H]1CC/C(COC(=O)NCCCNC(=O)OC/C1=C/CC[C@@]3(C)O[C@H]3[C@H]3OC(=O)C(=C)[C@@H]3CC1)=C\CC[C@@]1(C)O[C@@H]21 | 2 | 3.7 | 2.3 | 1 | 2.6 |  |  | 
2 | C=C1C(=O)O[C@H]2[C@H]1CC/C(COC(=O)NCCCCCCNC(=O)OC/C1=C/CC[C@@]3(C)O[C@H]3[C@H]3OC(=O)C(=C)[C@@H]3CC1)=C\CC[C@@]1(C)O[C@@H]21 | 2 | 1.7 | 1.2 | 1.5 | 1.6 | > 10 | 3.5 | 3.7
3 | C=C1C(=O)O[C@H]2[C@H]1CC/C(COC(=O)NCCCCCCCNC(=O)OC/C1=C/CC[C@@]3(C)O[C@H]3[C@H]3OC(=O)C(=C)[C@@H]3CC1)=C\CC[C@@]1(C)O[C@@H]21 | 2 | 2.4 | 1.3 | 1.1 | 1.7 | > 10 | 5.7 | 3.6
4 | C=C1C(=O)O[C@H]2[C@H]1CC/C(COC(=O)NCCCCCCCCCNC(=O)OC/C1=C/CC[C@@]3(C)O[C@H]3[C@H]3OC(=O)C(=C)[C@@H]3CC1)=C\CC[C@@]1(C)O[C@@H]21 | 2 | 3.2 | 1.5 | 2 | 1.9 | > 10 | 2.4 | 3.7
5 | C=C1C(=O)O[C@H]2[C@H]1CC/C(COC(=O)NCCCCCCCCCCNC(=O)OC/C1=C/CC[C@@]3(C)O[C@H]3[C@H]3OC(=O)C(=C)[C@@H]3CC1)=C\CC[C@@]1(C)O[C@@H]21 | 2 | 3.3 | 2 | 2.9 | 2.3 | > 10 | 2.9 | 4.2
6 | C=C1C(=O)O[C@H]2[C@H]1CC/C(COC(=O)OCCCCOC(=O)OC/C1=C/CC[C@@]3(C)O[C@H]3[C@H]3OC(=O)C(=C)[C@@H]3CC1)=C\CC[C@@]1(C)O[C@@H]21 | 2 | 2.7 |  | 1.2 | 0.93 |  | 0.86 | 2.7
7 | C=C1C(=O)O[C@H]2[C@H]1CC/C(COC(=O)OCCCCCOC(=O)OC/C1=C/CC[C@@]3(C)O[C@H]3[C@H]3OC(=O)C(=C)[C@@H]3CC1)=C\CC[C@@]1(C)O[C@@H]21 | 2 | 2.1 | 2.2 | 2.4 |  |  | 1.4 | 
8 | C=C1C(=O)O[C@H]2[C@H]1CC/C(COC(=O)OC/C1=C/CC[C@@]3(C)O[C@H]3[C@H]3OC(=O)C(=C)[C@@H]3CC1)=C\CC[C@@]1(C)O[C@@H]21 | 2 |  |  | 0.54 | 1.6 |  |  | 
9 | C=C1C(=O)O[C@@H]2C3O[C@]3(C)CC/C=C(\C)CC[C@@H]12 (some centres not stated) |  | 7 | 2.5 | 6 | 16 |  | 4.7 | 8
